Consider 4 compounds from ChEMBL document CHEMBL3244289, “Synthesis and antibacterial activity of 2'-substituted chelocardin analogues” (1979).

Broadly, the MIC is the lowest concentration that inhibits growth of the organism. Higher therefore signals a less susceptible organism.

In experiment [1] the test system is Proteus mirabilis. The experiment is described as follows: Antibacterial activity against Proteus mirabilis infected in po dosed mouse assessed as protection against bacterial infection. The format is functional. An outline of the steps: (§1)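 Mice were challenged intraperitoneally with Proteus mirabilis, and compound was given by the line's route (oral or subcutaneous). The CD50 is the total dose in mg/kg that protects 50% of challenged mice.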

Experiment [2] relates to Staphylococcus aureus. As to the kind of experiment: Antibacterial activity against Staphylococcus aureus Smith by two-fold agar dilution method. The format is functional. An outline of the steps:
(§2)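 MIC determined by twofold serial dilution in brain-heart infusion agar. Values are reported in µg/mL.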
(In general: In agar dilution, organisms are placed on agar that contains the substance at set levels.)

In a further experiment the test system is Pasteurella multocida. As to the kind of experiment: Antibacterial activity against Pasteurella multocida 10544 by two-fold agar dilution method. It counts as functional. The procedure, abridged:
as §2

The subject of a further experiment is Streptococcus pyogenes. The experiment is described as follows: Antibacterial activity against Streptococcus pyogenes C-203 by two-fold agar dilution method. It counts as functional. An outline of the steps:
as §2

In another experiment the test system is Pseudomonas aeruginosa. As to the kind of experiment: Antibacterial activity against Pseudomonas aeruginosa by two-fold agar dilution method. The format is functional, organism-based. The procedure, abridged:
as §2

In another experiment the test system is Escherichia coli. The experiment is described as follows: Antibacterial activity against Escherichia coli Juhl by two-fold agar dilution method. It counts as functional. An outline of the steps:
as §2

Experiment [3] relates to Staphylococcus aureus. As to the kind of experiment: Antibacterial activity against Staphylococcus aureus 45 by two-fold agar dilution method. The format is functional. An outline of the steps:
as §2

In a further experiment the test system is Proteus vulgaris. As to the kind of experiment: Antibacterial activity against Proteus vulgaris by two-fold agar dilution method. It counts as functional. An outline of the steps:
as §2

Experiment [4] relates to Proteus mirabilis. The experiment is described as follows: Antibacterial activity against Proteus mirabilis infected in sc dosed mouse assessed as protection against bacterial infection. The format is functional. An outline of the steps: as §1
The test system of a further experiment is Enterococcus. As to the kind of experiment: Antibacterial activity against Enterococcus 89 by two-fold agar dilution method. It counts as functional. The procedure, abridged:
as §2

For a further experiment, the system named is Klebsiella pneumoniae. The experiment is described as follows: Antibacterial activity against Klebsiella pneumoniae 8045 by two-fold agar dilution method. The format is functional. The procedure, abridged:
as §2

In another experiment the test system is Salmonella typhi. The experiment is described as follows: Antibacterial activity against Salmonella typhi by two-fold agar dilution method. It counts as functional, Salmonella enterica subsp. enterica serovar Typhi. Conditions: Salmonella enterica. The procedure, abridged: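 MIC in µg/mL by twofold serial agar dilution on brain-heart infusion agar.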

Experiment [5] deals with Proteus mirabilis. The experiment is described as follows: Antibacterial activity against Proteus mirabilis by two-fold agar dilution method. The format is functional. An outline of the steps: as §2

Activity calls are given as the source filed them. No cut-off for these calls is given here. Bounds are passed on as bounds.

As for `CC(=O)C1=C(O)[C@H](N)[C@@H]2Cc3c(c(O)c4c(O)c(C)ccc4c3C)C(=O)[C@]2(O)C1=O.Cl` [CETOCYCLINE HYDROCHLORIDE], the CD50 with Proteus mirabilis [1] came out at 200 mg/kg; in the experiment with Proteus mirabilis [4] it was 12.5 mg/kg. The minimal inhibitory concentration (MIC) against Staphylococcus aureus [2] came out at 3.1 mg/L; in the experiment on Pasteurella multocida, 0.39 mg/L; in the experiment with Streptococcus pyogenes it was 3.1 mg/L; against Escherichia coli, 6.2 mg/L; in the experiment on Staphylococcus aureus [3], 6.2 mg/L; against Proteus vulgaris, 1.56 mg/L. The MIC in the experiment with Enterococcus is 6.2 mg/L; in the experiment on Klebsiella pneumoniae it was 3.1 mg/L; against Salmonella typhi, 1.5 mg/L; against Proteus mirabilis [5] it was 1.56 mg/L. Besides, the outcome in the experiment with Pseudomonas aeruginosa was inactive.

Turning to `C/C(=N\NC(=N)N)C1=C(O)[C@H](N)[C@@H]2Cc3c(c(O)c4c(O)c(C)ccc4c3C)C(=O)[C@]2(O)C1=O.Cl`, the CD50 in the experiment on Proteus mirabilis [1] was found to be 100 mg/kg; with Proteus mirabilis [4], 12.5 mg/kg. Further, the MIC with Staphylococcus aureus [2] amounted to 50 mg/L; in the experiment on Pasteurella multocida, 3.1 mg/L; against Streptococcus pyogenes it was 25 mg/L; in the experiment on Escherichia coli it was 25 mg/L; against Staphylococcus aureus [3] it was 50 mg/L; in the experiment with Proteus vulgaris, 12.5 mg/L. Also, the MIC in the experiment with Enterococcus is 50 mg/L; against Klebsiella pneumoniae it was 12.5 mg/L; in the experiment on Salmonella typhi, 25 mg/L; against Proteus mirabilis [5] it was 12.5 mg/L. Moreover, the result in the experiment on Pseudomonas aeruginosa was inactive.

With `C/C(=N\c1ccc(S(N)(=O)=O)cc1)C1=C(O)[C@H](N)[C@@H]2Cc3c(c(O)c4c(O)c(C)ccc4c3C)C(=O)[C@]2(O)C1=O.Cl`, the CD50 in the experiment with Proteus mirabilis [1] is <25 mg/kg; with Proteus mirabilis [4], 6.25 mg/kg. Besides, the minimal inhibitory concentration (MIC) against Staphylococcus aureus [2] is 3.1 mg/L; against Pasteurella multocida, 0.2 mg/L; in the experiment with Streptococcus pyogenes, 3.1 mg/L; in the experiment with Escherichia coli it was 6.2 mg/L; against Staphylococcus aureus [3], 6.2 mg/L; in the experiment on Proteus vulgaris it was 1.56 mg/L. Also, the MIC in the experiment on Enterococcus is 6.2 mg/L; in the experiment with Klebsiella pneumoniae, 1.56 mg/L; with Salmonella typhi it was 0.7 mg/L; with Proteus mirabilis [5], 3.1 mg/L. The result in the experiment on Pseudomonas aeruginosa was inactive.

As to `CC(=O)NS(=O)(=O)c1ccc(/N=C(\C)C2=C(O)[C@H](N)[C@@H]3Cc4c(c(O)c5c(O)c(C)ccc5c4C)C(=O)[C@]3(O)C2=O)cc1.Cl`, the CD50 was 100 mg/kg in the experiment on Proteus mirabilis [1] and 6.25 mg/kg with Proteus mirabilis [4]. Besides, the minimal inhibitory concentration (MIC) was 3.1 mg/L against Staphylococcus aureus [2]; 0.78 mg/L in the experiment with Pasteurella multocida; 3.1 mg/L against Streptococcus pyogenes; 6.2 mg/L in the experiment with Escherichia coli; 6.2 mg/L against Staphylococcus aureus [3]; 3.1 mg/L against Proteus vulgaris. Also, the MIC with Enterococcus turned out to be 12.5 mg/L; in the experiment on Klebsiella pneumoniae, 1.56 mg/L; with Salmonella typhi, 1.5 mg/L; against Proteus mirabilis [5], 6.2 mg/L. For the same compound, the result in the experiment with Pseudomonas aeruginosa was inactive.
